Some results are limits rather than exact numbers.

The target in data set [1] is T1, Human immunodeficiency virus type 1 integrase (Human immunodeficiency virus 1, UniProt Q7ZJM1). The data set can be described thus: Binding affinity to HIV1 integrase by displacement assay. Particulars: read-out: Kd(app). The method, boiled down: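 The displacement assay against HIV-1 integrase gives the value as an apparent dissociation constant (Kd-app).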
Data set [2] relates to Human immunodeficiency virus 1. The data set can be described thus: Antiviral activity against HIV1 HxB2 harboring integrase A124/T125 mutant by cell based luciferase reporter gene assay. It counts as functional, organism-based. The settings on record: Human immunodeficiency virus 1, HxB2. The method, boiled down:
(§1)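 Cell-based luciferase reporter gene assay of HIV-1 replication. Virus was HxB2 (IN A124/T125), wild-type NL4.3 (T124/T125), or recombinant NL4.3 carrying IN variants A124/T125, A124/A125, N124/T125, N124/A125 or T124/A125 (T125A). EC50 is the mean of at least two experiments. Where three or more experiments were run, relative SD was 12–43%.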
(Reporter assays use an easily measured gene product as a stand-in for the process of interest.)

In data set [3] the test system is Human immunodeficiency virus 1. Kind of data set: Antiviral activity against HIV1 NL4.3 harboring integrase T124/A125 mutant by cell based luciferase reporter gene assay. It counts as functional, organism-based. The settings on record: Human immunodeficiency virus 1, NL4.3. The method, boiled down: as §1
Data set [4] deals with T1, Human immunodeficiency virus type 1 integrase. Kind of data set: Inhibition of HIV1 integrase by LTR cleavage assay.
Data set [5] can be described thus: Half life in human liver microsomes. The data set is classed as ADME.
In data set [6] the test system is Human immunodeficiency virus 1. Kind of data set: Antiviral activity against HIV1 NL4.3 harboring integrase T125A mutant by cell based luciferase reporter gene assay in presence of 50% human serum. The arrangement: reference not given here. The data set is classed as functional. The method, boiled down:
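Luciferase reporter gene assay with recombinant NL4.3 carrying the IN T125A substitution. […] Each value is the mean of at least two experiments.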

Data set [7] relates to Human immunodeficiency virus 1. Kind of data set: Ratio of EC50 for HIV1 NL4.3 harboring integrase T124/A125 mutant to EC50 for HIV1 HxB2 harboring integrase A124/T125 mutant.
Data set [8] relates to Human immunodeficiency virus 1. Kind of data set: Antiviral activity against HIV1 NL4.3 harboring integrase A124/A125 mutant by cell based luciferase reporter gene assay. The data set is classed as functional, organism-based. The settings on record: Human immunodeficiency virus 1, NL4.3. In outline:
as §1

The subject of data set [9] is Human immunodeficiency virus 1. The data set can be described thus: Antiviral activity against HIV1 NL4.3 harboring integrase N124/T125 mutant by cell based luciferase reporter gene assay. It counts as functional, organism-based. Particulars: Human immunodeficiency virus 1, NL4.3. The method, boiled down:
as §1

The test system of data set [10] is Human immunodeficiency virus 1. The data set can be described thus: Antiviral activity against HIV1 NL4.3 harboring integrase N124/A125 mutant by cell based luciferase reporter gene assay. Particulars: Human immunodeficiency virus 1, NL4.3. The data set is classed as functional, organism-based. The method, boiled down: as §1
A further data set deals with Cytochrome P450 3A4 (Homo sapiens, UniProt P08684). The data set can be described thus: Inhibition of CYP3A4 (unknown origin). The data set is classed as ADME.
Cytochrome P450 3A4, sequence (P08684 whole entry): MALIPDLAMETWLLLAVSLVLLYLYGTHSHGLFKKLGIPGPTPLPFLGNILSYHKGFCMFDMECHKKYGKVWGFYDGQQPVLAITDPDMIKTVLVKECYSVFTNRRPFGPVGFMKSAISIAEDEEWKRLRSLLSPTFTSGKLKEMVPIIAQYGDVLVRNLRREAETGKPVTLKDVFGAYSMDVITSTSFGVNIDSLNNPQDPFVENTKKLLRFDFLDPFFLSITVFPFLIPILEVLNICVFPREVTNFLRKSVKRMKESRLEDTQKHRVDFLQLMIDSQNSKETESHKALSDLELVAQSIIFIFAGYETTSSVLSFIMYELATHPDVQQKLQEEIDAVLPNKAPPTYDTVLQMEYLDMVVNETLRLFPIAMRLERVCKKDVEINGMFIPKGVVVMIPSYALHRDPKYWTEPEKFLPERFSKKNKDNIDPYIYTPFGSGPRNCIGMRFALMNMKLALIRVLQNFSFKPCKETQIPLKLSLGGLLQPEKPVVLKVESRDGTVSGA
The next data set concerns the target Cytochrome P450 2D6 (Homo sapiens, UniProt P10635). The data set can be described thus: Inhibition of CYP2D6 (unknown origin). The data set is classed as ADME.
A short description of data set [11]: Half life in rat at 0.2 mg/kg, iv and 0.4 mg/kg, po. It counts as ADME, organism-based. The settings on record: in vivo.
Data set [12] can be described thus: Apparent permeability across human Caco2 cells. The data set is classed as ADME, cell-based. Particulars: Caco-2.
Data set [13] is described as follows: Half life in rat liver microsomes. It counts as ADME. (In general: Microsomes from liver hold many membrane-bound enzymes, among them those of drug oxidation.)
Data set [14] relates to Human immunodeficiency virus 1. Kind of data set: Antiviral activity against HIV1 NL4.3 harboring integrase A124/T125 mutant by cell based luciferase reporter gene assay. The settings on record: Human immunodeficiency virus 1, NL4.3. The data set is classed as functional, organism-based. The method, boiled down: as §1
For data set [15], the system named is Human immunodeficiency virus 1. The data set can be described thus: Antiviral activity against HIV1 NL4.3 harboring integrase T124/T125 mutant by cell based luciferase reporter gene assay. It counts as functional, organism-based. Particulars: Human immunodeficiency virus 1, NL4.3. The method, boiled down: as §1
The nature of data set [16]: Oral bioavailability in rat at 0.4 mg/kg. It counts as ADME, organism-based. Particulars: in vivo.
Data set [17] in a line: Solubility of the compound at pH 6.8. It counts as physicochemical. The settings on record: buffer. The method, boiled down:
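Solubility was measured at pH 6.8 on the amorphous powder form of the compound.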

T1 sequence (Q7ZJM1 whole entry): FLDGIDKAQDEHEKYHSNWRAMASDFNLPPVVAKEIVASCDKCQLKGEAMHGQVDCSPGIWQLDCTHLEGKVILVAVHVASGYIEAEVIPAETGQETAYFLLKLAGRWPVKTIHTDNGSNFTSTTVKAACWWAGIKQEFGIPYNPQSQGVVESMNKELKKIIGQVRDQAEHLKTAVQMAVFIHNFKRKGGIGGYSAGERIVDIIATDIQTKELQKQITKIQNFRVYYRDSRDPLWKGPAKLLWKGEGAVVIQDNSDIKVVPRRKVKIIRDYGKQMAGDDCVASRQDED
Cytochrome P450 2D6, sequence (P10635 whole entry): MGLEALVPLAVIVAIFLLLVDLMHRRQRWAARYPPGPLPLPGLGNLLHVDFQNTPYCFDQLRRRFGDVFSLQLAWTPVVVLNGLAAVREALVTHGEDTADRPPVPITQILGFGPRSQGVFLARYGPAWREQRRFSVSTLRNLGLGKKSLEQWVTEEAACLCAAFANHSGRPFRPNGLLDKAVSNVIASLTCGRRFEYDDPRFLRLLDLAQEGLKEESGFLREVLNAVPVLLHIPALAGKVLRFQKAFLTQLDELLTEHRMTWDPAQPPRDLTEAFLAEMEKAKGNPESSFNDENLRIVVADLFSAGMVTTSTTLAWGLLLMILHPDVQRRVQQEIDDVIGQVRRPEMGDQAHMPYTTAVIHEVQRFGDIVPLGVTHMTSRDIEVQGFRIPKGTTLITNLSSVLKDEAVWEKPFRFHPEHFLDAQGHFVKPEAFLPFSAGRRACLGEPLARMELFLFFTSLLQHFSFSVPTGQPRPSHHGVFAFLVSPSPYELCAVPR

For orientation: EC50 means the midpoint of the concentration-response curve. For `Cc1nc2ccccc2c(-c2ccc(Cl)cc2)c1[C@H](OC(C)(C)C)C(=O)O`, the Kd in [1] was determined as 49 nM. For the same molecule, the EC50 in [2] was 23 nM; in data set [3], 110 nM.

Regarding `Cc1nc2ccc(F)cc2c(-c2ccc(Cl)cc2)c1[C@H](OC(C)(C)C)C(=O)O`, the Kd in data set [1] turned out to be 61 nM. Besides, the EC50 came out at 28 nM in data set [2] and 70 nM in data set [3].

`Cc1nc2cc(Cl)ccc2c(-c2ccc(Cl)cc2)c1[C@H](OC(C)(C)C)C(=O)O`: the Kd in [1] came to 140 nM. Also, the results for the EC50 in [2] and in data set [3] were 31 nM and 120 nM, respectively.

Broadly, the IC50 is the concentration that gives 50% inhibition. Regarding `Cc1nc2ccc(Br)cc2c(-c2ccc(Cl)cc2)c1C(C)C(=O)O` (configuration not stated), the EC50 in [2] is 13000 nM. The molecule also displayed an IC50 in data set [4] of 310 nM.

In data set [2], `Cc1ccc(-c2c(CC(=O)O)c(C)nc3ccc(Br)cc23)cc1` returned an EC50 of 20000 nM. In data set [4], this molecule gave an IC50 of 350 nM.

In turn, `Cc1nc2ccc(Br)cc2c(-c2ccccc2)c1CC(=O)O` displayed an EC50 in data set [2] greater than 33000 nM.

Turning to `Cc1nc2ccc(Br)cc2c(-c2ccc(Cl)cc2)c1[C@H](OC(C)C)C(=O)O`, the Kd in data set [1] worked out at 280 nM. The molecule further yielded an EC50 in data set [2] of 130 nM.

Broadly, the half-life is how long it takes for the measured level to halve. With `Cc1ccc2c(-c3ccc4c5c(ccnc35)CCO4)c([C@H](OC(C)(C)C)C(=O)O)c(C)nc2c1`, the half-life in data set [5] stood at 3.5 h. In addition, the “fold change (FC)” value in data set [6] is recorded as 4.7. In addition, the EC50 in data set [2] was determined as 6 nM; in data set [3] it was 21 nM.

`Cc1ccc2c(-c3cccc4cccnc34)c([C@H](OC(C)(C)C)C(=O)O)c(C)nc2c1` returned a half-life in data set [5] greater than 5 h. Also, in data set [6], the “fold change (FC)” value came out at 4. Also, the EC50 was determined as 34 nM in data set [2] and 300 nM in data set [3].

In data set [5], `Cc1ccc2c(-c3ccc(Cl)cc3)c([C@H](OC(C)(C)C)C(=O)O)c(C)nc2c1` returned a half-life of 0.417 h. In addition, the Kd in data set [1] is 40 nM. Moreover, in data set [6], the “fold change (FC)” value was found to be 25. The EC50 in [2] was found to be 13 nM; in data set [3] it was 130 nM.

The molecule `COC(C(=O)O)c1c(C)nc2ccc(Br)cc2c1-c1ccc(Cl)cc1` (configuration not stated) came in with an EC50 in [2] of 990 nM. This molecule showed an IC50 in data set [4] of 40 nM.

With `Cc1ccc2nc(C)c([C@H](OC(C)(C)C)C(=O)O)c(-c3ccc(Cl)cc3)c2c1`, in [1], the Kd was determined as 48 nM. Further, the EC50 in data set [2] came out at 27 nM; in data set [3], 160 nM.

As for `Cc1nc2ccc(Br)cc2c(-c2ccc(Cl)cc2)c1[C@H](OC(C)(C)C)C(=O)O`, the Kd in [1] stood at 150 nM. Further, the EC50 turned out to be 78 nM in data set [2] and 610 nM in data set [3]. Further, the “Ratio EC50” value in data set [7] came out at 8.

Consider `CO[C@H](C(=O)O)c1c(C)nc2ccc(Br)cc2c1-c1ccc(Cl)cc1`, for which, in data set [1], the Kd is 4700 nM. The molecule also had an EC50 in [2] of 450 nM. In [4], this molecule yielded an IC50 of 28 nM.

In the case of `Cc1ccc2c(-c3ccc4c(c3Cl)NCCO4)c([C@H](OC(C)(C)C)C(=O)O)c(C)nc2c1`, the half-life in [5] came to 1.08 h. Besides, the “fold change (FC)” value in [6] amounted to 15. Moreover, in [3], a half-maximal response (EC50) required 29 nM.

Consider `Cc1ccc2c(-c3ccc4c(c3Cl)CCCO4)c([C@H](OC(C)(C)C)C(=O)O)c(C)nc2c1`, for which the “fold change (FC)” value in data set [6] is reported as 83. Moreover, the EC50 amounted to 2 nM in [2] and 22 nM in [3].

As to `Cc1nc2ccc(Cl)cc2c(-c2ccccc2)c1CC(=O)O`, in data set [2], the EC50 was greater than 40000 nM.

The molecule `Cc1nc2ccc(Br)cc2c(-c2ccc(Cl)cc2)c1CC(=O)O` came in with an EC50 in [2] of 16000 nM. Further, the IC50 in data set [4] turned out to be 270 nM.

As a reminder, the Papp is the rate of passage across a membrane or cell layer, normalised by area and donor concentration. In general, bioavailability refers to dose-corrected exposure relative to a reference, in per cent. Usually solubility stands for the dissolved amount per volume that the medium holds. For the molecule `Cc1nc2ccccc2c(-c2ccc3c4c(ccnc24)CCO3)c1[C@H](OC(C)(C)C)C(=O)O` [BI-224436], the EC50 in data set [8], in [9], in data set [10], in [2], in data set [14] and in data set [15] was 11 nM each time. The figures for the half-life in [5], in [11] and in data set [13] were 3.5 h, 8.8 h and greater than 5 h, respectively. In addition, the “fold change (FC)” value in data set [6] was found to be 2.1. The IC50 against Cytochrome P450 3A4 is 23000 nM; against Cytochrome P450 2D6 it was greater than 30000 nM. In addition, in [12], the Papp came to 14 ×10⁻⁶ cm/s. Besides, the bioavailability in data set [16] came out at 54%. The solubility in data set [17] was greater than 850 µg/mL.

Molecule `Cc1nc2ccccc2c(-c2ccc(Cl)cc2)c1CC(=O)O` displayed an EC50 in data set [2] greater than 43000 nM.

`Cc1nc2cc(F)ccc2c(-c2ccc(Cl)cc2)c1[C@H](OC(C)(C)C)C(=O)O`: the Kd in data set [1] came out at 68 nM. For the same molecule, the EC50 was 26 nM in data set [2] and 91 nM in [3].

As for `CCCC(C(=O)O)c1c(C)nc2ccc(Br)cc2c1-c1ccc(Cl)cc1` (configuration not stated), the EC50 in data set [2] stood at 920 nM. In data set [4], this molecule came in with an IC50 of 77 nM.

The molecule `Cc1ccc2c(-c3ccc4c(c3)CCCO4)c([C@H](OC(C)(C)C)C(=O)O)c(C)nc2c1` registered a half-life in data set [5] of 1.1 h. Besides, the “fold change (FC)” value in data set [6] came out at 66. In addition, the EC50 in [2] is 7 nM; in [3] it was 22 nM.

As for `CO[C@@H](C(=O)O)c1c(C)nc2ccc(Br)cc2c1-c1ccc(Cl)cc1`, the midpoint of the response in [2], the EC50, lay at 47000 nM. The IC50 in [4] was 3100 nM.

These data come from ChEMBL document CHEMBL3259658, “Discovery of BI 224436, a Noncatalytic Site Integrase Inhibitor (NCINI) of HIV-1” (ACS Med Chem Lett, 2014).
